Measured values published in PMC12166265 (Clinical Pharmacology and Therapeutics, 2025).
Read-outs that look alike come from different tables or passages of the source. Blank lines part the entries; values can stand above or below the compound they belong to.

Key:
[1] = system: ABCG2 p.Q141K variant; format: in vivo, human; settings: two p.Q141K (CA) vs nine REF (CC) individuals; T = 0 h
Method in brief: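 Open-label fixed-sequence crossover in 11 healthy non-smoking adults aged 18–64. Single oral rosuvastatin 10 mg given after an overnight fast, with fasting continued 4 h. Heparinised venous plasma was stored at −70°C and analysed by LC–MS. ABCG2 c.421C>A was genotyped blind by PCR and Sanger sequencing. Nine CC and two CA subjects were compared at T = 0 h and by noncompartmental PK, using log-transformed geometric means and unpaired t-tests.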

[2] = biological target: T1, OATP1B3 (Homo sapiens, UniProt Q9NPD5); assay: Substrate screening in HEK293 cells expressing OATP1B3; format: cell-based
T1 sequence (Q9NPD5 1-702): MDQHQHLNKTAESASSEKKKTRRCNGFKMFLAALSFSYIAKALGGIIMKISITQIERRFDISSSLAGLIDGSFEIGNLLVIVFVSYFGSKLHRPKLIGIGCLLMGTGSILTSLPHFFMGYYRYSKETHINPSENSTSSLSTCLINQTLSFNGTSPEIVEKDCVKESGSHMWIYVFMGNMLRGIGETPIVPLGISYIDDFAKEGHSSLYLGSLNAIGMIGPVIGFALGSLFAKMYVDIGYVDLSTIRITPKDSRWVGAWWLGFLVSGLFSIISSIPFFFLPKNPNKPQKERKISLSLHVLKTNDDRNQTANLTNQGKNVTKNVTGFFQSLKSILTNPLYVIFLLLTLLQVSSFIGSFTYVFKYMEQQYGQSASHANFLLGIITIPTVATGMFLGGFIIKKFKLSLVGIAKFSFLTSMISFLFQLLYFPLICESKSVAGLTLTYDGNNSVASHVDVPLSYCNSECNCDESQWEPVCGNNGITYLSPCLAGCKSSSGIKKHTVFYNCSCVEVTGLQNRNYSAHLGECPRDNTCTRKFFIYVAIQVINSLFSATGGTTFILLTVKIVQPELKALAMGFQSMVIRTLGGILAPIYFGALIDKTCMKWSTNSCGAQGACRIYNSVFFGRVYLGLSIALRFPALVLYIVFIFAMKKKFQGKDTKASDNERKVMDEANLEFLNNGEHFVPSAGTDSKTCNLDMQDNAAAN
Method in brief: (§1)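 Transporter-overexpressing HEK293 cells were cultured in DMEM with 10% FBS, 1% penicillin/streptomycin and selection antibiotics at 37°C, 5% CO₂. Test compounds were screened at 10 μM and 30 μM, and uptake was quantified as normalised peak areas. For OATP1B1/1B3, uptake was compared with empty-vector cells, and for OATP1B1 also with cells treated with the inhibitor cyclosporine A.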

[3] = biological target: T2, OATP1B1 (Homo sapiens, UniProt Q9Y6L6); format: cell-based; settings: HEK293 OATP1B1 cells
T2 sequence (Q9Y6L6 1-691): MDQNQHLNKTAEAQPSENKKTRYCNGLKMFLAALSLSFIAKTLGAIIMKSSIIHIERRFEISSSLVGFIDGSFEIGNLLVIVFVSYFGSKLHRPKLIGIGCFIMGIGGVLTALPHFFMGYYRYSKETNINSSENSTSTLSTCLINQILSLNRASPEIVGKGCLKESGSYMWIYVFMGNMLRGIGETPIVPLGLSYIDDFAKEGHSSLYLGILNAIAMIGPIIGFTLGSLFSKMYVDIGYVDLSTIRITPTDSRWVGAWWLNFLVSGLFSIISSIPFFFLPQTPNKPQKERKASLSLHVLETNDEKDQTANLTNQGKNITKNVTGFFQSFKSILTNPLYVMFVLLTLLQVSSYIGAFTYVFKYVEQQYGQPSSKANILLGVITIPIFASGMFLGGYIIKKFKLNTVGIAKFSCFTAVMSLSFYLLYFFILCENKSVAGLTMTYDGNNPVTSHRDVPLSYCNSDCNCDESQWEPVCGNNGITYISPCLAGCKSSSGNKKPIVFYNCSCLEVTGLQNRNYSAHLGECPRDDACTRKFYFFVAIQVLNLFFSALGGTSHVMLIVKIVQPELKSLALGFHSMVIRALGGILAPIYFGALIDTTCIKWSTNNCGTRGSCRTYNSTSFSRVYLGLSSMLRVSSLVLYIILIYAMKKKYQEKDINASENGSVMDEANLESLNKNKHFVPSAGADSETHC
Method in brief: as §1

[4] = biological target: T3, BCRP (Homo sapiens, UniProt Q9UNQ0); format: cell-based
T3 sequence (Q9UNQ0 1-655): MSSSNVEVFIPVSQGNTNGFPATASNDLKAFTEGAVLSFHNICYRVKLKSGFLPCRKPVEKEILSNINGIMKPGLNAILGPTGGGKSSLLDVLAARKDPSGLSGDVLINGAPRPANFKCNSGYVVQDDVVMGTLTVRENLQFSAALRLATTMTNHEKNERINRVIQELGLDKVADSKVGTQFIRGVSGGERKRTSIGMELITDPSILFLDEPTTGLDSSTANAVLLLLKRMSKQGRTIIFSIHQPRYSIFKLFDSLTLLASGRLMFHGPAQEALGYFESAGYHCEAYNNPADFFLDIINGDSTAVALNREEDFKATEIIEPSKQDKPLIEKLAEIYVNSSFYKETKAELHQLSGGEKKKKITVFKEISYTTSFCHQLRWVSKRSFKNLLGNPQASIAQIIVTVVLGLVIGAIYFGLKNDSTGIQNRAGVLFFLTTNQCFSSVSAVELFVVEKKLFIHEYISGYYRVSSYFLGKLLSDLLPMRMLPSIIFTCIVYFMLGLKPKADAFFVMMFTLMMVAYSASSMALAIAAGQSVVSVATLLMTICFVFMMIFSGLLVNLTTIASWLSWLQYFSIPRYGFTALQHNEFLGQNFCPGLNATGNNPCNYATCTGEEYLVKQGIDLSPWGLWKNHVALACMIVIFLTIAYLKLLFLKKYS
Method in brief: as §1

[5] = biological target: P-gp (Homo sapiens, UniProt P08183); assay: Inhibitor screening of [3H]digoxin accumulation in HEK293 cells expressing P-gp; format: cell-based
Method in brief: (§2)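 HEK293 lines overexpressing the named transporter were grown in DMEM with 10% FBS, 1% penicillin/streptomycin and line-specific selection antibiotics, at 37°C, humidified, 5% CO₂. Cell-based uptake assays measured inhibition of transporter activity.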

[6] = format: in vivo, human; settings: for AUC(0-t): geometric mean (90% CI)
[7] = biological target: T4, RFVT2 (Homo sapiens, UniProt Q9HAB3); format: cell-based
T4 sequence (Q9HAB3 1-445): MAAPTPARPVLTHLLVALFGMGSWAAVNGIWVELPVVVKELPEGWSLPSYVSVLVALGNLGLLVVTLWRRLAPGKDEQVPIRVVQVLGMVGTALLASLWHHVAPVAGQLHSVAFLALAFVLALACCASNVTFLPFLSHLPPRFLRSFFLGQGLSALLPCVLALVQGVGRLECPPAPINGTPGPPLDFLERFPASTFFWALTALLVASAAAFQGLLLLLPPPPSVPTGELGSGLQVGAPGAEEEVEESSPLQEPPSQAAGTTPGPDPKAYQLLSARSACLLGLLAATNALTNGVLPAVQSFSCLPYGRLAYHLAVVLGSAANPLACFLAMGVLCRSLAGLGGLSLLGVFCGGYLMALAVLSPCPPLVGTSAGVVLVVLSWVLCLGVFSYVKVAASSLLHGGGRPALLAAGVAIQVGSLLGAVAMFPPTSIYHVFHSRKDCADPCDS
Method in brief: as §2

[8] = biological target: T5, RFVT1 (Homo sapiens, UniProt Q9NWF4); format: cell-based
T5 sequence (Q9NWF4 1-448): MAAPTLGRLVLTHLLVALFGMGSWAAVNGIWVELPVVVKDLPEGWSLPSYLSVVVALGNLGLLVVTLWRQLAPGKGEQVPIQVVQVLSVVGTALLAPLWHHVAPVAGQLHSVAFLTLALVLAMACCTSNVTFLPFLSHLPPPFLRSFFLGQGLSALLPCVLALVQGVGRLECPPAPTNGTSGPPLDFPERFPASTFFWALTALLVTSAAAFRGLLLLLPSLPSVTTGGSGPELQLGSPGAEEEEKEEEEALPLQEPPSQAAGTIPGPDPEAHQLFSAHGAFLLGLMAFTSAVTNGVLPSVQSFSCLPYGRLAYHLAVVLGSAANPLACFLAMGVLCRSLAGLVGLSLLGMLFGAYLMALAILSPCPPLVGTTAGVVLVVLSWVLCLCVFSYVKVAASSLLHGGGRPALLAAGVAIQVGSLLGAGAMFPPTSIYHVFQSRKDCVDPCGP
Method in brief: as §2

[9] = system: hepatic BCRP; settings: intravenous ceftriaxone as model; cited from earlier work
[10] = biological target: T2, OATP1B1; format: cell-based
Method in brief: as §2

[11] = biological target: T3, BCRP; format: biochemical
[12] = biological target: T1, OATP1B3; format: cell-based
Method in brief: as §2

[13] = biological target: T6, RFVT3 (Homo sapiens, UniProt Q9NQ40); format: cell-based
T6 sequence (Q9NQ40 1-469): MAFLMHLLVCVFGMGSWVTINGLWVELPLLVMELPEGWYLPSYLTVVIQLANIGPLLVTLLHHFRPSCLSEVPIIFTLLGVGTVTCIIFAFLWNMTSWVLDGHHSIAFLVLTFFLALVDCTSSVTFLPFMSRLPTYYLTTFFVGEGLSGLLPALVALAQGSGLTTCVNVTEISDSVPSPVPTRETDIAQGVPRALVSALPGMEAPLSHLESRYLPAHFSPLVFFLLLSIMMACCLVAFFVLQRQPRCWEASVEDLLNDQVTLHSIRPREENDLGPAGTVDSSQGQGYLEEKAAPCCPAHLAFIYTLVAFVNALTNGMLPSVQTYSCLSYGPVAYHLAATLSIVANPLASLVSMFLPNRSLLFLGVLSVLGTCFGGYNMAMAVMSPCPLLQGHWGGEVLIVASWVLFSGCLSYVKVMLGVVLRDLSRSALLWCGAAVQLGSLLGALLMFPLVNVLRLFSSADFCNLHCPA
Method in brief: as §2

[14] = both, human, plasma, oral, 10 mg

Chain of P-gp (P08183 whole entry): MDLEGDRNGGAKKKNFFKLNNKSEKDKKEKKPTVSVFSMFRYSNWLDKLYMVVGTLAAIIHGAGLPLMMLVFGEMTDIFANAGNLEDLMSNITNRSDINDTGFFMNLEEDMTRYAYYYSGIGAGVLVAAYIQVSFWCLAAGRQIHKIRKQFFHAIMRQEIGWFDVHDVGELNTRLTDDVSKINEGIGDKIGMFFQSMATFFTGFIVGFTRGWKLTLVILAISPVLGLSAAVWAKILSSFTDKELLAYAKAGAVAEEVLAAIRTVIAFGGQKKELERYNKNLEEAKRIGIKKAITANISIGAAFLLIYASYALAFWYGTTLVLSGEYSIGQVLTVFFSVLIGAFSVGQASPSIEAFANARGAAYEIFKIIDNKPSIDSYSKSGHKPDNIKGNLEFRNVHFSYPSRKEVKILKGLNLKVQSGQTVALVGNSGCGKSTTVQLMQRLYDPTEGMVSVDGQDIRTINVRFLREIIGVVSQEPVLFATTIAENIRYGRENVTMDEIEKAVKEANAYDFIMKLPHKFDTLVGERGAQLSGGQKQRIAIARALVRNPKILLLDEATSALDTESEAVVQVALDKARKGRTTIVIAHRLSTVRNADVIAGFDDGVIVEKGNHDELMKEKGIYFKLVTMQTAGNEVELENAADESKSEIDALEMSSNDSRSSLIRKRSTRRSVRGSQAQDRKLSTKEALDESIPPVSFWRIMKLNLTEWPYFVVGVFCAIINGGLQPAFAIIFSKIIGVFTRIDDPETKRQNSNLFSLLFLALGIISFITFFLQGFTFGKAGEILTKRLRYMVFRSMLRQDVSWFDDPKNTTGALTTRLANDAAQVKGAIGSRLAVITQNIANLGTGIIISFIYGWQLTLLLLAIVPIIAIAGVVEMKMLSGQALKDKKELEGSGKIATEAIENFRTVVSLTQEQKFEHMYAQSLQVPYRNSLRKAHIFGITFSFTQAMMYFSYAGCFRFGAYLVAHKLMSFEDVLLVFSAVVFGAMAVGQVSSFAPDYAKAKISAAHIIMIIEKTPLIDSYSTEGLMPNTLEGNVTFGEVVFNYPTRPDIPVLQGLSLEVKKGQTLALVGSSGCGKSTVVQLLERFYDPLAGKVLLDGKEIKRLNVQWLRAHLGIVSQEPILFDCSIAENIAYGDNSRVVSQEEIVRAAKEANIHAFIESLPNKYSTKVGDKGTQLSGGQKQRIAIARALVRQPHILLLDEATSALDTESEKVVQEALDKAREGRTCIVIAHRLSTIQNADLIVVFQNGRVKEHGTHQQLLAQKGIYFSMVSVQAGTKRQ

Baseline concentrations, heterozygous p.Q141K vs homozygous reference allele [1]: not statistically significant
OATP1B3 substrate classification [2]: not substrates
OATP1B1 substrate classification [3]: not substrates
Uptake in BCRP-expressing HEK293 cells compared to same cell line with Ko143 ([4]; 10 μM and 30 μM, 30 min): significantly reduced
BCRP substrate classification ([4]; HEK293 BCRP cells): BCRP substrates
Effect on intracellular accumulation of P-gp substrate [3H]digoxin [5]: did not affect
AUC0−24, geometric mean ratio (90% CI) of rosuvastatin + eltrombopag arm to rosuvastatin alone arm ([6]; both, human, plasma, oral): 1.03 (0.97–1.10); P = 0.39
C0 at 0 h ([6]; both, human, plasma, oral): 0.8 ng/mL
Cmax ([6]; both, human, plasma, oral): 0.98 ng/mL
C0 at 0 h [6, 14]: 0.73 ng/mL
Cmax [6, 14]: 1.03 ng/mL
AUC(0-t) ([6]; both, human, plasma, oral, 10 mg, AUC0−4, rosuvastatin alone arm): 3.02 ng·h/mL
AUC(0-t) ([6]; both, human, plasma, oral, 10 mg, AUC0−24, rosuvastatin alone arm): 18.6 ng·h/mL
AUC(0-t) ([6]; both, human, plasma, oral, AUC0−4, rosuvastatin + eltrombopag arm): 2.97 ng·h/mL
AUC(0-t) ([6]; both, human, plasma, oral, AUC0−24, rosuvastatin + eltrombopag arm): 19.2 ng·h/mL
Effect of eltrombopag administration on plasma concentrations (in words) ([6]; eltrombopag 75 mg daily for 5 days): did not lead to corresponding increases
AUC0−4, geometric mean ratio (90% CI) of rosuvastatin + eltrombopag arm to rosuvastatin alone arm ([6]; human, in vivo): 0.98 (0.93–1.04); P = 0.72
C0, geometric mean ratio (90% CI) of rosuvastatin + eltrombopag arm to rosuvastatin alone arm ([6]; human, in vivo): 1.10 (1.00–1.21); P = 0.07
Cmax, geometric mean ratio (90% CI) of rosuvastatin + eltrombopag arm to rosuvastatin alone arm ([6]; human, in vivo): 0.95 (0.85–1.06); P = 0.49
Food effects, fasted (AUC0−4) vs fed (AUC4−8) ([6]; human, in vivo): No food effects
Structure (SMILES): O=C(O)c1c(O)c(Cl)cc(Cl)c1O [DCDBA, 3,5‐dichloro‐2,6‐dihydroxybenzoic acid]

IC50 [7]: 28.2 ± 15.7 µM
IC50 [8]: 44.7 ± 18.3 µM
IC50 [10]: 1.4 ± 1.2 µM
IC50 [11]: 4.9 ± 0.6 µM
IC50 [12]: 4 ± 3.1 µM
IC50 [13]: 26.3 ± 34 µM
Structure (SMILES): CC1=NN(c2ccc(C)c(C)c2)C(=O)/C1=N\Nc1cccc(-c2cccc(C(=O)O)c2)c1O [Eltrombopag]
Inhibition of hepatic BCRP [9]: does not inhibit
